Measurements taken from ChEMBL document CHEMBL1821656, “Design, synthesis, and evaluation of inhibitors of Norwalk virus 3C protease” (Bioorg Med Chem Lett, 2011).

Experiments:
Norwalk virus [1] = assay: Inhibition of recombinant Norwalk virus 3C protease using Edans-EPDFHLQGPEDLAK-Dabcyl as substrate at [compound]/[substrate] ratio of 25 preincubated for 30 mins measured for 30 mins by spectrofluorometry; parameters: concentration or dose not given beside the values
[2] = (§1) Inhibition of recombinant Norwalk virus 3C protease using Edans-EPDFHLQGPEDLAK-Dabcyl as substrate preincubated for 30 mins measured for 30 mins by spectrofluorometry
How it was run: (§2)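 Enzyme (final 2.5 μM) was held at 30 °C in pH 8.0 sodium phosphate (50 mM) containing 120 mM NaCl and 6 mM DTT. The fluorescence increase was monitored 30 min at 360/460 nm excitation/emission.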

[3] = Cytotoxicity against human HG23 cells after 48 hrs; assay type: cell-based; settings: read-out: TD50
How it was run: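 HG23 cells carrying the Norwalk replicon were used 1 day after plating at 80-90% confluence. They were exposed for 48 hr to compound at 0 (DMSO mock) to 320 μM. Viability was measured with a commercial cytotoxicity kit, and the median toxic dose (TD50) was calculated.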

Norwalk virus [4] = assay: Antiviral activity against Norwalk virus in NV replicon-harboring HG23 cells assessed as inhibition of viral replication after 24 hrs by analyzing NV genome level using qRT-PCR; assay type: functional; settings: HG23, 24 h, read-out: ED50 (the source's name)
How it was run: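 HG23 cells (stably harbouring NV replicon), 1 day old and 80–90% confluent, treated with compound at 0 (DMSO mock) to 320 μM. NV genome levels quantified by qRT-PCR after 24 h of treatment.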

[5] = Cytotoxicity against mouse […] cells after 12 to 24 hrs relative to ribavirin; assay type: cell-based; settings: read-out: TD50 (the source's name)
Norwalk virus [6] = assay: as §1; how it was run: as §2

CC(C)C[C@H](NC(=O)OCc1ccccc1)C(=O)N[C@@H](CC1CCNC1=O)C(=O)C(=O)NC(C)C (stereo partly specified)
inhibition (Norwalk virus [1]): < 25%

CC[C@@H](C)[C@H](NC(=O)CNC(=O)OCc1ccccc1)C(=O)N[C@H](C=O)CC1CCNC1=O (stereo partly specified)
IC50 [2]: 7.5 µM

CC(C)C[C@H](NC(=O)CNC(=O)OCc1ccccc1)C(=O)N[C@H](CO)CC1CCNC1=O (stereo partly specified)
inhibition (Norwalk virus [1]): < 25%

O=C[C@H](CC1CCNC1=O)NC(=O)[C@H](Cc1ccccc1)NC(=O)N1CCOCC1 (stereo partly specified)
inhibition (Norwalk virus [1]): < 25%

CC(C)C[C@H](NC(=O)CNC(=O)OCc1ccccc1)C(=O)N[C@H](C=O)CC1CCNC1=O (stereo partly specified)
IC50 [2]: 1.45 µM
CC50 at 48 h [3]: > 320 µM
EC50 (Norwalk virus [4]): 7.8 µM
CC50 [5]: > 320 µM

CC(C)C[C@H](NC(=O)N1CCOCC1)C(=O)N[C@H](C=O)CC1CCNC1=O (stereo partly specified)
IC50 [2]: 7.2 µM

CC(C)C[C@H](NC(=O)OCc1ccccc1)C(=O)N[C@H](C=O)CC1CCNC1=O (stereo partly specified)
IC50 [2]: 1.82 µM
inhibition (Norwalk virus [6]): Dose-dependent effect
CC50 at 48 h [3]: > 320 µM
CC50 [5]: > 320 µM

CCCC[C@H](NC(=O)CNC(=O)OCc1ccccc1)C(=O)N[C@H](C=O)CC1CCNC1=O (stereo partly specified)
IC50 [2]: 0.87 µM

CC(C)C[C@H](NC(=O)OCc1ccccc1)C(=O)N[C@H](CO)CC1CCNC1=O (stereo partly specified)
inhibition (Norwalk virus [1]): < 25%

CCCC[C@H](NC(=O)CNC(=O)OCc1ccccc1)C(=O)N[C@H](CO)CC1CCNC1=O (stereo partly specified)
inhibition (Norwalk virus [1]): < 25%
